Laboratory results published in ChEMBL document CHEMBL3352121, “Modulation of Activity Profiles for Largazole-Based HDAC Inhibitors through Alteration of Prodrug Properties” (ACS Med Chem Lett, 2014).
Active and inactive are the calls of the source. The calls are words filed in the database; no cut-off is given here.

Assays:
HCT-116 [1] = assay: In vivo inhibition of HDAC in tumor of human HCT116 cells xenografted nu/nu mouse assessed as increase in histone hyperacetylation at 10 mg/kg, ip after 4 to 12 hrs by immunoblotting method; assay type: functional, organism-based; parameters: dose 10 mg/kg
Outline: (§1)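 Mice bearing HCT116 xenografts were dosed intraperitoneally at 10 or 50 mg/kg, or orally at 50 mg/kg. Tumors were excised at 4, 12 and 24 h. Histone hyperacetylation in the tumors was assessed by immunoblot, n = 2.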

[2] = molecular target: T1, Polyamine deacetylase HDAC10 (Homo sapiens, UniProt Q969S8); assay: Inhibition of HDAC10 (unknown origin) incubated for 30 mins in presence of BSA and DTT by fluorescence assay
T1 sequence (Q969S8 whole entry): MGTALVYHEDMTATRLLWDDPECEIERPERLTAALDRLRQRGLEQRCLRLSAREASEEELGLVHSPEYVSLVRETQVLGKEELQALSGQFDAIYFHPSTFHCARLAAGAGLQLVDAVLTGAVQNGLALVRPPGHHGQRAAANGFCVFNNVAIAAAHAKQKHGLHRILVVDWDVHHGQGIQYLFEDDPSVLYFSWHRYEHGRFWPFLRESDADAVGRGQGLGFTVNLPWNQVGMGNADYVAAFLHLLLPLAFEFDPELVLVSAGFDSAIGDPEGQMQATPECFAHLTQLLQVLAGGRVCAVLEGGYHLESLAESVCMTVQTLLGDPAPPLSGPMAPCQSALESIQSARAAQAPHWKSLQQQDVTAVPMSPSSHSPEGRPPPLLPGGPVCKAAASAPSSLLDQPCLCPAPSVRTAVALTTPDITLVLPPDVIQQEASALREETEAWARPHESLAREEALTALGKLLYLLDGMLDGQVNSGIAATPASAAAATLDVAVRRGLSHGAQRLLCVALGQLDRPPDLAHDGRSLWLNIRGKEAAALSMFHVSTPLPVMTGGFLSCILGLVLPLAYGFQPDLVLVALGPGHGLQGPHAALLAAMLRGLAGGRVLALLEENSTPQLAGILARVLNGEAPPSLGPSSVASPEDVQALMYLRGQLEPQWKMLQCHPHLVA
Outline: (§2)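 Purified HDAC isoforms were tested up to a maximum of 1 μM. IC50 values are averages of duplicate experiments. Disulfide compounds were pretreated with DTT to reduce the disulfide bond.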

Serum = assay: Drug metabolism in mouse serum assessed as largazole thiol formation after 0.25 to 1440 mins by HPLC-MS method; assay type: ADME, cell-free
[3] = molecular target: T2, Protein deacetylase HDAC6 (Homo sapiens, UniProt Q9UBN7); assay: Inhibition of HDAC6 (unknown origin) incubated for 30 mins in presence of BSA and DTT by fluorescence assay; outline: as §2
T2 sequence (Q9UBN7 whole entry): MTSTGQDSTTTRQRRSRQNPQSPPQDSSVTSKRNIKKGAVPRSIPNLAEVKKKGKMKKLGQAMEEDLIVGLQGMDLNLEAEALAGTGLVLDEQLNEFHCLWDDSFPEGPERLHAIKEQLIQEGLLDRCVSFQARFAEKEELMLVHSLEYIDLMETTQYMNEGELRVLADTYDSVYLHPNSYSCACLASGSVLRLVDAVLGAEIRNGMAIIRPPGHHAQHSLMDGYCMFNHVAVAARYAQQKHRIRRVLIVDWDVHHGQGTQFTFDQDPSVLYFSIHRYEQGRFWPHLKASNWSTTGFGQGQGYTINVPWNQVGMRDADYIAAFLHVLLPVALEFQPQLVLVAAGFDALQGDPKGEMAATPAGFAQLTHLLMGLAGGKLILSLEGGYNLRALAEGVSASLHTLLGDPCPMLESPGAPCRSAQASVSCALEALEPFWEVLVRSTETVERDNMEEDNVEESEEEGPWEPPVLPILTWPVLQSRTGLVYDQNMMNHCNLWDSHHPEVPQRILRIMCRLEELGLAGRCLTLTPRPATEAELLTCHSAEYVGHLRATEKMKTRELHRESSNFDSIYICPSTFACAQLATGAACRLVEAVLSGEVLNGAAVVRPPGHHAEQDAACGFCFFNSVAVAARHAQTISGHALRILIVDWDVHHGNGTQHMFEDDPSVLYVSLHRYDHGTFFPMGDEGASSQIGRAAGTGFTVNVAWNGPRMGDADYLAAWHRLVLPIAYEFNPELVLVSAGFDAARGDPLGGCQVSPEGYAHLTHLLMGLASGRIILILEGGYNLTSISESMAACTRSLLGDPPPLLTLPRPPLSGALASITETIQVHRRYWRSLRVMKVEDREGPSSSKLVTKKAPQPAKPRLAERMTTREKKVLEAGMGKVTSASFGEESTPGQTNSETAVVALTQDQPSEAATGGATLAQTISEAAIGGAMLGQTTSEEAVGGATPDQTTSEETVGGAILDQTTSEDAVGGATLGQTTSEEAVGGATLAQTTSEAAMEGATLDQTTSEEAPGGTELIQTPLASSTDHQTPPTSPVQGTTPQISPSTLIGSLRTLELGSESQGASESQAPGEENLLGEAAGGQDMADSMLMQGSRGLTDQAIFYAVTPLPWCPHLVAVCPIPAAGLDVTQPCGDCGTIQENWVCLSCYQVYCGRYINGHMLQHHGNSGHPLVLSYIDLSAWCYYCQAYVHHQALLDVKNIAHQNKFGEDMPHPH

HCT-116 [4] = assay: In vivo inhibition of HDAC in tumor of human HCT116 cells xenografted nu/nu mouse assessed as increase in histone hyperacetylation at 50 mg/kg, ip after 12 hrs by immunoblotting method; assay type: functional, organism-based; parameters: dose 50 mg/kg; outline: as §1
[5] = Drug metabolism in tumor of human HCT116 cells xenografted nu/nu mouse assessed as time for maximum largazole thiol level at 50 mg/kg, ip by HPLC-MS method; assay type: ADME, organism-based, Neoplasm, HCT-116; parameters: dose 50 mg/kg, route intraperitoneal; conditions: in vivo
HCT-116 [6] = assay: In vivo inhibition of HDAC in tumor of human HCT116 cells xenografted nu/nu mouse assessed as increase in histone hyperacetylation at 50 mg/kg, ip after 4 to 24 hrs by immunoblotting method; assay type: functional, organism-based; parameters: dose 50 mg/kg
Outline: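 HCT116 xenograft mice were dosed intraperitoneally at 10 or 50 mg/kg. Tumors were excised after 4, 12 and 24 h, n = 2. Histone hyperacetylation in tumor tissue was assessed by immunoblotting.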

[7] = Drug metabolism in tumor of human HCT116 cells xenografted nu/nu mouse assessed largazole thiol formation at 50 mg/kg, po by HPLC-MS method; conditions: in vivo
[8] = Drug metabolism in human HCT116 cells protein lysate solution assessed as largazole thiol formation at 25 ug/mL after 1 hr by HPLC-MS method; assay type: ADME, cell-based; conditions: hct-116, 1 h
[9] = Drug metabolism in tumor of human HCT116 cells xenografted nu/nu mouse assessed as time for maximum largazole thiol level at 10 mg/kg, ip by HPLC-MS method; assay type: ADME, organism-based, Neoplasm, HCT-116; parameters: dose 10 mg/kg, route intraperitoneal; conditions: in vivo
HCT-116 [10] = assay: In vivo inhibition of HDAC in tumor of human HCT116 cells xenografted nu/nu mouse assessed as increase in histone hyperacetylation at 50 mg/kg, po after 4 to 12 hrs by immunoblotting method; assay type: functional, organism-based; parameters: dose 50 mg/kg; outline: as §1

| SMILES | inhibition (HCT-116 [1]) | IC50 [2] | Drug metabolism (Serum) | IC50 [3] | inhibition (HCT-116 [4]) | Tmax [5] | inhibition (HCT-116 [6]) | Drug metabolism [7] | Drug metabolism [8] | Tmax [9] | inhibition (HCT-116 [10]) |
| --- | --- | --- | --- | --- | --- | --- | --- | --- | --- | --- | --- |
| CC(C)[C@@H]1NC(=O)[C@]2(C)CSC(=N2)c2csc(n2)CNC(=O)C[C@@H](/C=C/CCSSCC/C=C/[C@@H]2CC(=O)NCc3nc(cs3)C3=N[C@@](C)(CS3)C(=O)N[C@@H](C(C)C)C(=O)O2)OC1=O | Active | 0.2 nM | metabolite_notdetected | 61 nM | inactive | 4 h | Active | metabolite_notdetected | metabolite_detected | 4 h | inactive |
| CC(C)[C@@H]1NC(=O)[C@]2(C)CSC(=N2)c2csc(n2)CNC(=O)C[C@@H](/C=C/CCSSC[C@H](NC(=O)OC(C)(C)C)C(=O)OC(C)(C)C)OC1=O | – | 0.5 nM | – | 135 nM | – | – | – | – | – | – | – |
